We go through five molecules from ChEMBL document CHEMBL1155262, “A new class of anticonvulsants possessing 6 Hz activity: 3,4-dialkyloxy thiophene bishydrazones” (Eur J Med Chem, 2009).

The source made the active and inactive calls. No cut-off for these calls is given here.

Series [1] concerns Mus musculus. Put plainly: Anticonvulsant activity in mouse CF1 albino assessed as inhibition of minimal electric shock-induced seizure at 50 mg/kg, ip after 0.5 hrs. Set-up: dose 50 mg/kg. It is filed as functional, organism-based. The procedure, abridged: (§1)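 6 Hz psychomotor seizure model in male CF-1 albino mice dosed i.p. Four mice per time point (0.25, 0.5, 1, 2, 4 h) received corneal-electrode current of 32 mA for 3 s. Untreated mice show a minimal clonic phase followed by stereotyped automatistic behaviour. Results given as number protected out of 4.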

In series [2] the test system is Mus musculus. Put plainly: Anticonvulsant activity in mouse CF1 albino assessed as inhibition of minimal electric shock-induced seizure at 50 mg/kg, ip after 1 hr. It counts as functional, organism-based. Set-up: dose 50 mg/kg. The procedure, abridged:
as §1

The subject of series [3] is Mus musculus. Kind of series: Anticonvulsant activity in mouse CF1 albino assessed as inhibition of minimal electric shock-induced seizure at 50 mg/kg, ip after 2 hrs. It is filed as functional, organism-based. Set-up: dose 50 mg/kg. The procedure, abridged: as §1
Series [4] has as its system Mus musculus. Put plainly: Anticonvulsant activity in mouse CF1 albino assessed as inhibition of minimal electric shock-induced seizure at 50 mg/kg, ip after 4 hrs. It counts as functional, organism-based. Set-up: dose 50 mg/kg. The procedure, abridged:
as §1

The subject of series [5] is Mus musculus. Kind of series: Anticonvulsant activity in mouse CF1 albino assessed as inhibition of maximal electric shock-induced seizure at 300 mg/kg, ip after 4 hrs. It counts as functional, organism-based. Set-up: dose 300 mg/kg. A digest of the protocol:
(§2)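 Male CF-1 albino mice (18–25 g); compound suspended in 0.5% methyl cellulose/water or PEG 200, given i.p. at 30, 100 and 300 mg/kg (0.01 mL/g). Tested 0.5 or 4 h after dosing. Protection = abolition of hind limb tonic extensor component of MES seizure.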

Series [6] concerns Mus musculus. Put plainly: Anticonvulsant activity in mouse CF1 albino assessed as inhibition of maximal electric shock-induced seizure at 300 mg/kg, ip after 0.5 hrs. It is filed as functional, organism-based. Set-up: dose 300 mg/kg. A digest of the protocol: as §2
For series [7], the system named is Mus musculus. Kind of series: Anticonvulsant activity in ip dosed mouse CF1 albino assessed as inhibition of subcutaneous metrazole-induced seizure after 0.5 hrs. It counts as functional.
The subject of series [8] is Mus musculus. Put plainly: Anticonvulsant activity in mouse CF1 albino assessed as inhibition of subcutaneous metrazole-induced seizure at 300 mg/kg, ip after 4 hrs. Set-up: dose 300 mg/kg. It counts as functional, organism-based.
For series [9], the system named is Mus musculus. Put plainly: Neurotoxicity against mouse CF1 albino assessed as minimal motor impairment at 300 mg/kg, ip after 0.5 hrs by rotord test. It is filed as toxicity, organism-based. As to conditions: in vivo. Set-up: dose 300 mg/kg, route intraperitoneal. A digest of the protocol: (§3)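 Rotorod minimal motor impairment in male CF-1 albino mice (18–25 g) after i.p. dosing at 30, 100 or 300 mg/kg in 0.5% methyl cellulose/water or PEG 200. Mice placed on a rod rotating at 6 rpm at 0.5 or 4 h. Value is minimum dose causing impairment in at least one mouse.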

The test system of series [10] is Mus musculus. Put plainly: Neurotoxicity against mouse CF1 albino assessed as minimal motor impairment at 300 mg/kg, ip after 4 hrs by rotord test. It counts as toxicity, organism-based. Set-up: dose 300 mg/kg, route intraperitoneal. As to conditions: in vivo. The procedure, abridged: as §3
The subject of series [11] is Mus musculus. Kind of series: Anticonvulsant activity in mouse CF1 albino assessed as inhibition of minimal electric shock-induced seizure at 100 mg/kg, ip after 4 hrs. Set-up: dose 100 mg/kg. It counts as functional, organism-based. The procedure, abridged: as §1
Series [12] has as its system Mus musculus. Put plainly: Anticonvulsant activity in mouse CF1 albino assessed as inhibition of minimal electric shock-induced seizure at 50 mg/kg, ip after 0.25 hrs. Set-up: dose 50 mg/kg. It is filed as functional, organism-based. A digest of the protocol: as §1
Series [13] has as its system Mus musculus. Put plainly: Anticonvulsant activity in mouse CF1 albino assessed as inhibition of minimal electric shock-induced seizure at 30 mg/kg, ip after 2 hrs. It counts as functional, organism-based. Set-up: dose 30 mg/kg. A digest of the protocol:
as §1

Series [14] has as its system Mus musculus. Kind of series: Anticonvulsant activity in mouse CF1 albino assessed as inhibition of minimal electric shock-induced seizure at 30 mg/kg, ip after 4 hrs. Set-up: dose 30 mg/kg. It counts as functional, organism-based. A digest of the protocol:
as §1

Series [15] deals with Mus musculus. Kind of series: Anticonvulsant activity in mouse CF1 albino assessed as inhibition of subcutaneous metrazole-induced seizure at 300 mg/kg, ip after 0.5 hrs. It counts as functional, organism-based. Set-up: dose 300 mg/kg.
For series [16], the system named is Mus musculus. Put plainly: Anticonvulsant activity in ip dosed mouse CF1 albino assessed as inhibition of maximal electric shock-induced seizure after 0.5 hrs. It is filed as functional. The procedure, abridged: as §2
In series [17] the test system is Mus musculus. Put plainly: Anticonvulsant activity in mouse CF1 albino assessed as inhibition of minimal electric shock-induced seizure at 30 mg/kg, ip after 0.25 hrs. Set-up: dose 30 mg/kg. It counts as functional, organism-based. The procedure, abridged:
as §1

Series [18] has as its system Mus musculus. Kind of series: Anticonvulsant activity in mouse CF1 albino assessed as inhibition of minimal electric shock-induced seizure at 30 mg/kg, ip after 0.5 hrs. It counts as functional, organism-based. Set-up: dose 30 mg/kg. The procedure, abridged:
as §1

Series [19] deals with Mus musculus. Kind of series: Anticonvulsant activity in mouse CF1 albino assessed as inhibition of minimal electric shock-induced seizure at 30 mg/kg, ip after 1 hr. Set-up: dose 30 mg/kg. It is filed as functional, organism-based. A digest of the protocol:
as §1

Series [20] concerns Mus musculus. Kind of series: Anticonvulsant activity in ip dosed mouse CF1 albino assessed as inhibition of subcutaneous metrazole-induced seizure after 4 hrs. It counts as functional.
Series [21] has as its system Mus musculus. Kind of series: Anticonvulsant activity in mouse CF1 albino assessed as inhibition of minimal electric shock-induced seizure at 60 mg/kg, ip after 0.25 hrs. It counts as functional, organism-based. Set-up: dose 60 mg/kg. The procedure, abridged: as §1
Series [22] relates to Mus musculus. Kind of series: Anticonvulsant activity in mouse CF1 albino assessed as inhibition of minimal electric shock-induced seizure at 60 mg/kg, ip after 0.5 hrs. It counts as functional, organism-based. Set-up: dose 60 mg/kg. The procedure, abridged: as §1
For series [23], the system named is Mus musculus. Put plainly: Anticonvulsant activity in mouse CF1 albino assessed as inhibition of minimal electric shock-induced seizure at 60 mg/kg, ip after 1 hr. Set-up: dose 60 mg/kg. It is filed as functional, organism-based. A digest of the protocol: as §1
The test system of series [24] is Mus musculus. Put plainly: Anticonvulsant activity in mouse CF1 albino assessed as inhibition of minimal electric shock-induced seizure at 60 mg/kg, ip after 2 hrs. Set-up: dose 60 mg/kg. It is filed as functional, organism-based. A digest of the protocol:
as §1

Series [25] concerns Mus musculus. Kind of series: Anticonvulsant activity in mouse CF1 albino assessed as inhibition of minimal electric shock-induced seizure at 60 mg/kg, ip after 4 hrs. It counts as functional, organism-based. Set-up: dose 60 mg/kg. A digest of the protocol:
as §1

Series [26] has as its system Mus musculus. Kind of series: Anticonvulsant activity in mouse CF1 albino assessed as inhibition of minimal electric shock-induced seizure at 100 mg/kg, ip after 0.25 hrs. It counts as functional, organism-based. Set-up: dose 100 mg/kg. The procedure, abridged:
as §1

Series [27] concerns Mus musculus. Kind of series: Anticonvulsant activity in mouse CF1 albino assessed as inhibition of minimal electric shock-induced seizure at 100 mg/kg, ip after 0.5 hrs. Set-up: dose 100 mg/kg. It is filed as functional, organism-based. The procedure, abridged: as §1
Series [28] has as its system Mus musculus. Kind of series: Anticonvulsant activity in mouse CF1 albino assessed as inhibition of minimal electric shock-induced seizure at 100 mg/kg, ip after 1 hr. It counts as functional, organism-based. Set-up: dose 100 mg/kg. A digest of the protocol:
as §1

For the molecule `CCCCCCCOc1c(C(=O)N/N=C/c2ccccc2)sc(C(=O)N/N=C/c2ccccc2)c1OCCCCCCC`, the outcome in series [1], in series [2], in [3], in series [4], in series [5] and in [6] was inactive. The outcome in series [8], in [11] and in series [12] was inactive. Besides, the Activity in [7] was 300 mg/kg; in series [9] it was “Not Active”; in series [10] it was “Not Active”.

As to `C/C(=N\NC(=O)c1sc(C(=O)N/N=C(\C)c2cccs2)c2c1OCCO2)c1cccs1`, the result in series [13], in series [14], in series [15], in series [5], in series [8] and in series [11] was inactive. Also, the Activity in series [16] was 300 mg/kg; in series [9] it was “Not Active”; in [10] it was “Not Active”.

On to `O=C(N/N=C/c1ccccc1)c1sc(C(=O)N/N=C/c2ccccc2)c(OCc2ccccc2)c1OCc1ccccc1`, for which the result in series [17], in series [18], in series [19], in series [13], in series [15] and in [5] was inactive. Besides, the Activity in [16] was 300 mg/kg; in series [20], 300 mg/kg; in series [9] it was “Not Active”; in series [10], “Not Active”.

As for `CCCCCCCOc1c(C(=O)N/N=C/c2ccc([N+](=O)[O-])cc2)sc(C(=O)N/N=C/c2ccc([N+](=O)[O-])cc2)c1OCCCCCCC`, the outcome in [21], in series [22], in series [23], in series [24], in series [25] and in [26] was inactive. Further, the result in series [28] and in series [11] was inactive. The result in [27] was Active.

On to `O=C(N/N=C/c1ccc2c(c1)Cc1ccccc1-2)c1sc(C(=O)N/N=C/c2ccc3c(c2)Cc2ccccc2-3)c2c1OCCO2`, for which the outcome in [5], in series [6] and in series [8] was inactive. The Activity in series [7] is 300 mg/kg; in series [9], “Not Active”; in [10], “Not Active”.
